From ChEMBL document CHEMBL1165954, “Synthesis and in vitro antiprotozoal evaluation of substituted phenalenone analogues” (Bioorg Med Chem, 2010) come the findings set out here.

Data set [1] in a line: Cytotoxicity against human MCF7 cells assessed as growth inhibition at 10 uM after 72 hrs by MTT assay. It counts as cell-based. The procedure, abridged: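 MCF-7 cells in DMEM with 10% FBS, plated at 10,000 cells/well. After 72 h, MTT was added at 0.5 mg/mL final for 3 h at 37 °C. Formazan was dissolved in SDS–HCl (20% SDS, 0.02 M HCl) and absorbance read at 570 nm.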
In general terms: Tetrazolium dyes change colour on reduction, which living cells bring about.

Data set [2] concerns Leishmania donovani. Kind of data set: Antiprotozoal activity against promastigotes of Leishmania donovani MHOM/IN/90/GE1F8R after 72 hrs by alamar blue assay. Type of data set: functional, organism-based. The procedure, abridged:
(§1)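 Log-phase promastigotes at 10^6/well in phenol-red-free RPMI 1640. Serum was heat-inactivated FBS at 20% for L. donovani and 10% for L. amazonensis. Cells were exposed to compound serial dilutions with 10% Alamar Blue at 26 °C for 72 h and read at 570 nm with a 630 nm reference. IC50 was taken by linear regression with 95% confidence limits. Three experiments were run in duplicate and analysed by paired two-tailed t-test.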
For orientation: Resazurin is reduced to fluorescent resorufin, in cell work by metabolically active cells.

In data set [3] the test system is Trypanosoma cruzi. Kind of data set: Antiprotozoal activity against epimastigotes of Trypanosoma cruzi Y by alamar blue assay. It counts as functional, organism-based. In a few lines:
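Y-strain epimastigotes grown at 28 °C in LIT medium with 10% (v/v) heat-inactivated FBS. Growth inhibition was measured by the same Alamar Blue colorimetric method used for Leishmania promastigotes.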

The test system of data set [4] is Leishmania amazonensis. Kind of data set: Antiprotozoal activity against promastigotes of Leishmania amazonensis MHOM/ BR/77/LTB0016 after 72 hrs by alamar blue assay. Particulars: MHOM/ BR/77/LTB0016, 72 h. Type of data set: functional, organism-based. The procedure, abridged: as §1

In brackets after ≈: the same amount, converted by molar mass. Bounds are passed on as bounds.

Turning to `O=C1C=Cc2cccc3ccc(-c4ccccn4)c1c23`, the inhibition at 72 h, 10 µM in data set [1] turned out to be 0%. The results for the IC50 in data set [2], in data set [3] and in data set [4] were above 100 µg/mL, above 100 µg/mL and 53.2 µg/mL (≈ 207 µM), respectively.
In the case of `COc1ccc(-c2ccc3cccc4c3c2C(=O)C(O)C4O)cc1` (configuration not stated), the IC50 in data set [2], in data set [3] and in data set [4] was above 100 µg/mL throughout.
As to `O=C1C=Cc2cccc3ccc(-c4ccco4)c1c23`, in data set [1], the inhibition at 72 h, 10 µM worked out at 14%. The IC50 in data set [2] is above 100 µg/mL; in data set [3], above 100 µg/mL; in data set [4] it was 8.39 µg/mL (≈ 34.1 µM).
Turning to `O=C1C=Cc2cccc3cccc1c23` [PERINAPHTHENONE], the inhibition at 72 h, 10 µM in data set [1] was found to be 0%. For the same compound, the results for the IC50 in data set [2], in data set [3] and in data set [4] were 65.1 µg/mL (≈ 361 µM), 2.62 µg/mL (≈ 14.5 µM) and 27.3 µg/mL (≈ 151 µM), respectively.
Consider `O=C1C(O)=Cc2cccc3ccc(-c4ccc(O)cc4)c1c23`, for which the inhibition at 72 h, 10 µM in data set [1] came out at 23%. Moreover, the IC50 in data set [2], in data set [3] and in data set [4] was above 100 µg/mL each time.
Take `N#Cc1ccc2cccc3c2c1C(=O)C=C3`: in data set [1], the inhibition at 72 h, 10 µM was 44%. Moreover, the IC50 in data set [2] was 1.02 µg/mL (≈ 4.97 µM); in data set [3] it was above 100 µg/mL; in data set [4], 3.73 µg/mL (≈ 18.2 µM).
Take `COC1=Cc2cccc3ccc(-c4ccccc4)c(c23)C1=O`: the inhibition at 72 h, 10 µM in data set [1] is 14%. The values for the IC50 in data set [2], in data set [3] and in data set [4] were 29.9 µg/mL (≈ 104 µM), 48.3 µg/mL (≈ 169 µM) and 9.04 µg/mL (≈ 31.6 µM), respectively.
On to `Oc1ccc2cccc3c2c1C(c1ccco1)C=C3` (configuration not stated), for which the IC50 in data set [2], in data set [3] and in data set [4] was above 100 µg/mL in each case.
On to `OC1(c2ccccn2)C=Cc2cccc3ccc(-c4ccccn4)c1c23` (configuration not stated), for which the inhibition at 72 h, 10 µM in data set [1] was determined as 0%. In addition, the IC50 in data set [2], in data set [3] and in data set [4] was above 100 µg/mL each time.
Turning to `O=C1C(O)=Cc2c(-c3ccccc3)ccc3cccc1c23`, the inhibition at 72 h, 10 µM in data set [1] came to 19%. Besides, the IC50 in data set [2], in data set [3] and in data set [4] was above 100 µg/mL each time.
`O=C1C(O)=Cc2c(-c3ccc(O)cc3)ccc3cccc1c23`: the inhibition at 72 h, 10 µM in data set [1] turned out to be 12%. Also, the IC50 in data set [2], in data set [3] and in data set [4] was above 100 µg/mL each time.
In the case of `COc1ccc(-c2ccc3cccc4c3c2C(=O)C=C4)cc1`, in data set [1], the inhibition at 72 h, 10 µM was determined as 13%. Moreover, the IC50 in data set [2] is above 100 µg/mL; in data set [3] it was above 100 µg/mL; in data set [4], 0.83 µg/mL (≈ 2.9 µM).
As for `COc1ccc(-c2ccc3cccc4c3c2C=CC4=O)cc1`, the inhibition at 72 h, 10 µM in data set [1] came to 17%. The IC50 was above 100 µg/mL in data set [2], 11.4 µg/mL (≈ 39.8 µM) in data set [3] and 4.43 µg/mL (≈ 15.5 µM) in data set [4].
The like results for `COc1ccc(-c2ccc3cccc4c3c2C(=O)C(O)=C4)cc1` were, in that order, 19%, above 100 µg/mL, above 100 µg/mL and above 100 µg/mL.
For the compound `O=C1C=Cc2cccc3ccc(-c4ccccc4)c1c23`, the inhibition at 72 h, 10 µM in data set [1] stood at 5%. Further, the IC50 in data set [2], in data set [3] and in data set [4] was above 100 µg/mL throughout.
Turning to `COc1ccc(C2=CC(=O)c3cccc4cccc2c34)cc1`, the inhibition at 72 h, 10 µM in data set [1] was 2%. The IC50 in data set [2], in data set [3] and in data set [4] was above 100 µg/mL each time.
On to `COC1=Cc2cccc3ccc(-c4ccc(OC)cc4)c(c23)C1=O`, for which, in data set [1], the inhibition at 72 h, 10 µM is 15%. The IC50 in data set [2], in data set [3] and in data set [4] was above 100 µg/mL throughout.
`Cc1cccc(C)c1-c1ccc2cccc3c2c1C(=O)C=C3`: the inhibition at 72 h, 10 µM in data set [1] was found to be 1%. The IC50 in data set [2] was determined as 27.8 µg/mL (≈ 97.8 µM); in data set [3], 49.8 µg/mL (≈ 175 µM); in data set [4], 42.8 µg/mL (≈ 151 µM).
On to `O=C1C(O)=Cc2cccc3ccc(-c4ccccc4)c1c23`, for which, in data set [1], the inhibition at 72 h, 10 µM was 22%. Further, the IC50 in data set [2], in data set [3] and in data set [4] was above 100 µg/mL in each case.
Take `O=C1C=Cc2cccc3ccc(-c4cccs4)c1c23`: the inhibition at 72 h, 10 µM in data set [1] came to 4%. Besides, the values for the IC50 in data set [2], in data set [3] and in data set [4] were above 100 µg/mL, above 100 µg/mL and 14.5 µg/mL (≈ 55.3 µM), respectively.
With `COC1c2cccc3ccc(-c4ccccc4)c(c23)C(=O)C1O` (configuration not stated), the inhibition at 72 h, 10 µM in data set [1] is 17%. For the same compound, the IC50 in data set [2], in data set [3] and in data set [4] was above 100 µg/mL in each case.

By inhibition is commonly meant the share of the control response that was lost under treatment. The term IC50 denotes the concentration that gives 50% inhibition.
